# Results from different studies.
# Each line is one published result; the experiments were not run side by side.
# Read-out: cell growth or viability
SMILES,cell line,technique,time,measurement,result
COc1cccc2c1C(=O)c1c(O)c3c(c(O)c1C2=O)C[C@@](O)(C(=O)CO)C[C@@H]3O[C@H]1C[C@H](N)[C@H](O)[C@H](C)O1,MDA-MB-157,MTT,72 h,IC50,500 nM
C=CC(=O)N1CCN(c2nc(=O)n(-c3c(C)ccnc3C(C)C)c3nc(-c4c(O)cccc4F)c(F)cc23)[C@@H](C)C1,TOV21G,ATP luminescence,,IC50,> 10000 nM
CCC[C@H]1NC(=O)[C@H](Cc2cc(Cl)ccc2-c2cnn(C)c2)N(C)C(=O)[C@H](CC(C)C)NC(=O)[C@@H](N(C)C(=O)[C@H](CCCCN2CCOCC2)NC(=O)[C@@H](c2cccnc2)C2CCCCC2)CCCCNC1=O,NCI-H69,MTT,5 days,GI50,5200 nM
C=C(F)C(=O)N1CCN(c2nc(OC[C@@H]3CCCN3C)nc3c2CCN(c2cccc4cccc(Cl)c24)C3)C[C@@H]1CC#N,TOV21G,ATP luminescence,,IC50,> 10000 nM
CCCN1C(=O)[C@H](CC(C)C)NC(=O)[C@@H](N(C)C(=O)[C@H](CC2CCC2)NC(=O)[C@@H]2C[C@@H](F)CN2C(=O)[C@@](C)(O)C(F)(F)F)CCCCNC(=O)C2(CC2)NC(=O)[C@@H]1Cc1cc(Cl)ccc1Cl,NCI-H69,MTT,5 days,GI50,6 nM
CCNCCCn1c2c(c3cc(OC)c(OC)cc3c1=O)C(=O)c1cc3c(nc1-2)OCO3,RPMI-8226,MTS,72 h,IC50,190 nM
C[C@H](NC(=O)[C@H](CC(=O)NCC(C)(C)C)NC(=O)C(=O)c1c[nH]c2ccccc12)C(=O)NCc1ccc(F)cc1F,RPMI-8226,MTS,72 h,IC50,11500 nM
COc1cc2c3c(n(CCCNCCO)c(=O)c2cc1OC)-c1nc2c(cc1C3=O)OCO2,RPMI-8226,MTS,72 h,IC50,559 nM
C=CC(=O)NC1CCN(c2ncc3ncnc(Nc4ccc(Oc5ccc6c(c5)ncn6C)c(C)c4)c3n2)CC1,CAL-120,,,EC50,4930 nM
